Calls of active or inactive are those of the source.
Legend:
LCSC-4 [1] = assay: Antitumor activity against human LCSC-4 cells assessed as increase in CDYL2 expression by Western blot analysis; type: functional, cell-based
Method in brief: (§1)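 Western blot on TICs exposed to G9A inhibitor. Cells lysed in 2X SDS buffer; 10 μl lysate or 20 μg protein run on 4–12% SDS-PAGE, transferred to PVDF, blocked in 5% non-fat milk/TBST, then probed with primary and secondary antibodies against each target protein.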

LCSC-4 [2] = assay: Antitumor activity against human LCSC-4 cells assessed as increase in DPP4 expression by Western blot analysis; type: functional, cell-based; method in brief: as §1
LCSC-1 [3] = assay: Antitumor activity against human LCSC-1 cells assessed as decrease in tumor sphere formation at 10 uM for 72 hrs; type: functional, cell-based
Method in brief: (§2)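 Single cells from accutase-dissociated tumorspheres, 50,000–100,000 per well, grown in serum-free sphere medium (B-27, EGF, FGF, heparin). Exposed to 10 μM inhibitor at 37 °C for 72 h, then imaged. Sphere-forming capacity was scored by sphere size, and treated cells were compared with control by t test.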

LCSC-2 [4] = assay: Antitumor activity against human LCSC-2 cells assessed as decrease in tumor sphere formation at 10 uM for 72 hrs; type: functional, cell-based; method in brief: as §2
LCSC-4 [5] = assay: Antitumor activity against human LCSC-4 cells assessed as decrease in tumor sphere formation at 10 uM for 72 hrs; type: functional, cell-based; method in brief: as §2
LCSC-1 [6] = assay: Antitumor activity against human LCSC-1 cells assessed as decrease in cell proliferation at 10 uM for 72 hrs by CCK-8 assay; type: functional, cell-based
Method in brief: (§3)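 TIC spheres dissociated to single cells with accutase and grown in serum-free DMEM/F12 with B-27, 25 ng/ml EGF, 25 ng/ml FGF and heparin. Cells were treated with 10 μM inhibitor at 37 °C for 72 h in 96-well format. CCK-8 solution was then added for 1–4 h and absorbance read at 450 nm. Groups compared against control by t test.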

LCSC-2 [7] = assay: Antitumor activity against human LCSC-2 cells assessed as decrease in cell proliferation at 10 uM for 72 hrs by CCK-8 assay; type: functional, cell-based; method in brief: as §3
LCSC-4 [8] = assay: Antitumor activity against human LCSC-4 cell assessed as decrease in cell proliferation at 10 uM for 72 hrs by CCK-8 assay; type: functional, cell-based; method in brief: as §3
LCSC-2 [9] = assay: Antitumor activity against human LCSC-2 cells assessed as increase in CDYL2 expression by Western blot analysis; type: functional, cell-based; method in brief: as §1
LCSC-2 [10] = assay: Antitumor activity against human LCSC-2 cells assessed as increase in DPP4 expression by Western blot analysis; type: functional, cell-based; method in brief: as §1
LCSC-2 [11] = assay: Antitumor activity against human LCSC-2 cells assessed as increase in SP5 expression by Western blot analysis; type: functional, cell-based; method in brief: as §1
LCSC-2 [12] = assay: Antitumor activity against human LCSC-2 cells assessed as increase in STAMBPL1 expression by Western blot analysis; type: functional, cell-based; method in brief: as §1
LCSC-2 [13] = assay: Antitumor activity against human LCSC-2 cells assessed as increase in FOXP1 expression by Western blot analysis; type: functional, cell-based; method in brief: as §1
LCSC-2 [14] = assay: Antitumor activity against human LCSC-2 cells assessed as increase in ROBO1 expression by Western blot analysis; type: functional, cell-based; method in brief: as §1
LCSC-4 [15] = assay: Antitumor activity against human LCSC-4 cells xenografted in NOD-SCID mouse assessed as suppression of tumor volume at 10 mg/kg, ip administered for 8 weeks; type: functional, organism-based
Method in brief: (§4)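 NOD-SCID mice given 100,000 single cells from dissociated wild-type TIC spheres subcutaneously. Established tumors split into vehicle or 10 mg/kg inhibitor groups, dosed intraperitoneally for 8 weeks. Tumor size measured weekly and tumor weight taken at euthanasia. Tumors fixed in 10% formaldehyde and stained by IHC (×20) for G9A, H3K9Me2, FOXP1 and SP5; t test.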

LCSC-4 [16] = assay: Antitumor activity against human LCSC-4 cells xenografted in NOD-SCID mouse assessed as decrease in G9a expression at 10 mg/kg, ip administered for 8 weeks by immunohistochemical staining assay; type: functional, organism-based; method in brief: as §4
LCSC-4 [17] = assay: Antitumor activity against human LCSC-4 cells xenografted in NOD-SCID mouse assessed as decrease in H3K9Me2 expression at 10 mg/kg, ip administered for 8 weeks by immunohistochemical staining assay; type: functional, organism-based; method in brief: as §4
LCSC-4 [18] = assay: Antitumor activity against human LCSC-4 cells xenografted in NOD-SCID mouse assessed as increase in FOXP1 expression at 10 mg/kg, ip administered for 8 weeks by immunohistochemical staining assay; type: functional, organism-based; method in brief: as §4
LCSC-4 [19] = assay: Antitumor activity against human LCSC-4 cells xenografted in NOD-SCID mouse assessed as increase in SP5 expression at 10 mg/kg, ip administered for 8 weeks by immunohistochemical staining assay; type: functional, organism-based; method in brief: as §4
LCSC-4 [20] = assay: Antitumor activity against human LCSC-4 cells assessed as increase in SP5 expression by Western blot analysis; type: functional, cell-based; method in brief: as §1
LCSC-4 [21] = assay: Antitumor activity against human LCSC-4 cells assessed as increase in STAMBPL1 expression by Western blot analysis; type: functional, cell-based; method in brief: as §1
LCSC-4 [22] = assay: Antitumor activity against human LCSC-4 cells assessed as increase in FOXP1 expression by Western blot analysis; type: functional, cell-based; method in brief: as §1
LCSC-4 [23] = assay: Antitumor activity against human LCSC-4 cells assessed as increase in ROBO1 expression by Western blot analysis; type: functional, cell-based; method in brief: as §1
LCSC-2 (human) [24] = assay: Antitumor activity against human LCSC-2 cells xenografted in NOD-SCID mouse assessed as suppression of tumor volume at 10 mg/kg, ip administered for 8 weeks
LCSC-2 (human) [25] = assay: Antitumor activity against human LCSC-2 cells xenografted in NOD-SCID mouse assessed as decrease in G9a expression at 10 mg/kg, ip administered for 8 weeks by immunohistochemical staining assay
LCSC-2 (human) [26] = assay: Antitumor activity against human LCSC-2 cells xenografted in NOD-SCID mouse assessed as increase in SP5 expression at 10 mg/kg, ip administered for 8 weeks by immunohistochemical staining assay
LCSC-2 (human) [27] = assay: Antitumor activity against human LCSC-2 cells xenografted in NOD-SCID mouse assessed as increase in FOXP1 expression at 10 mg/kg, ip administered for 8 weeks by immunohistochemical staining assay
LCSC-2 (human) [28] = assay: Antitumor activity against human LCSC-2 cells xenografted in NOD-SCID mouse assessed as decrease in H3K9Me2 expression at 10 mg/kg, ip administered for 8 weeks by immunohistochemical staining assay

Measured: Activity

COc1cc2c(NC3CCN(C(C)C)CC3)nc(N3CCC(F)(F)CC3)nc2cc1OCCCN1CCCC1
active: all assays above

Source: ChEMBL document CHEMBL5712917, “G9a regulates tumorigenicity and stemness through genome-wide DNA methylation reprogramming in non-small cell lung cancer” (Clin Epigenetics, 2020)
